Experimental data as given in ChEMBL document CHEMBL3259746, “Identification of [1,2,3]triazolo[4,5-d]pyrimidin-7(6H)-ones as novel inhibitors of Chikungunya virus replication” (J Med Chem, 2014).

Tests used:
Chikungunya virus [1] = experiment: Antiviral activity against Chikungunya virus Indian Ocean strain 899 infected in African green monkey Vero cells assessed as inhibition of virus-induced cytopathic effect after 7 days by MTS/PMS method; format: functional, cell-based; conditions: Indian Ocean strain 899, Vero, 168 h
[2] = Cytotoxicity against non-infected African green monkey Vero cells after 7 days by MTS/PMS method; format: cell-based; conditions: chlorocebus sabaeus
Semliki Forest virus = experiment: Antiviral activity against Semliki forest virus Vietnam infected in African green monkey Vero E6 cells assessed as reduction in virus yield after 2 days by real time RT-PCR analysis; format: functional, organism-based; conditions: 48 h
Chikungunya virus [3] = experiment: Antiviral activity against Chikungunya virus St. Martin infected in African green monkey Vero E6 cells assessed as reduction in virus yield after 2 days by real time RT-PCR analysis; format: functional, cell-based; conditions: 48 h
Sindbis virus = experiment: Antiviral activity against Sindbis virus HRsp infected in African green monkey Vero E6 cells assessed as reduction in virus yield after 2 days by real time RT-PCR analysis; format: functional, organism-based; conditions: 48 h
Chikungunya virus [4] = experiment: Antiviral activity against Chikungunya virus Venturini infected in African green monkey Vero E6 cells assessed as reduction in virus yield after 2 days by real time RT-PCR analysis; format: functional, cell-based; conditions: 48 h
Chikungunya virus [5] = experiment: Antiviral activity against Chikungunya virus Congo 95 infected in African green monkey Vero E6 cells assessed as reduction in virus yield after 2 days by real time RT-PCR analysis; format: functional, cell-based; conditions: Congo 95, Vero, 48 h
[6] = Cytotoxicity against non-infected African green monkey Vero E6 cells up to 300 uM after 2 days; format: cell-based; conditions: chlorocebus sabaeus, 48 h
In short: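 Uninfected Vero E6 cells were tested up to 300 μM under the same settings as the 2-day virus-yield assay: 5 × 10⁴ cells/well, 2.5% FCS medium, and 2-fold dilutions in triplicate.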

Chikungunya virus [7] = experiment: Antiviral activity against Chikungunya virus LR2006-OPY1 infected in African green monkey Vero E6 cells assessed as reduction in virus yield after 2 days by real time RT-PCR analysis; format: functional, cell-based; conditions: 48 h
[8] = Selectivity index, ratio of CC50 for African green monkey Vero cells to EC50 for Chikungunya virus Indian Ocean strain 899 infected in African green monkey Vero cells; format: toxicity, cell-based; conditions: read-out: Ratio CC50/EC50

Row | SMILES | EC50 (Chikungunya virus [1]) | EC90 (Chikungunya virus [1]) | CC50 at 168 h [2] | other results
1 | COc1cccc(-n2nnc3c(=O)[nH]c(C)nc32)c1 | 28 µM | 179 µM | > 777 µM | 
2 | CC(C)Oc1cccc(-n2nnc3c(=O)[nH]c(=O)[nH]c32)c1 | > 435 µM | > 435 µM | > 696 µM | 
3 | Cc1nc2c(nnn2-c2cccc(Cl)c2)c(=O)[nH]1 | 32 µM | 235 µM | > 764 µM | 
4 | CC(=O)c1cccc(-n2cnc3c(=O)[nH]c(C)nc32)c1 | 127 µM | 161 µM | 491 µM | 
5 | CC(C)Oc1cccc(-n2nnc3c(=O)[nH]c(CC#N)nc32)c1 | 115 µM | 137 µM | 215 µM | 
6 | CC(C)Oc1cccc(-n2nnc3c(=O)[nH]c(C(F)(F)F)nc32)c1 | 68 µM | > 147 µM | 104 µM | 
7 | CCOC(=O)c1cccc(-n2nnc3c(=O)[nH]c(C)nc32)c1 | 202 µM | 331 µM | 322 µM | 
8 | CC(C)Oc1cccc(-n2nnc3c(=O)[nH]c(-c4ccncc4)nc32)c1 | 75 µM | > 144 µM | 82 µM | 
9 | CC(=O)c1cccc(-n2nnc3c(Cl)nc(C)nc32)c1 | > 174 µM | > 174 µM | > 174 µM | 
10 | CC(=O)c1cccc(-n2nnc3c(=O)[nH]cnc32)c1 | > 490 µM | > 490 µM | > 784 µM | 
11 | COc1nc(C)nc2c1nnn2-c1cccc(C(C)=O)c1 | > 441 µM | > 441 µM | 495 µM | 
12 | Cc1nc2c(nnn2-c2cccc(C(=O)O)c2)c(=O)[nH]1 | > 399 µM | > 399 µM | > 638 µM | 
13 | CC(C)Oc1cccc(-n2nnc3c(=O)[nH]c(-c4ccccc4)nc32)c1 | 204 µM | > 360 µM | 277 µM | 
14 | CC(=O)c1cccc(-n2nnc3c(N)nc(C)nc32)c1 | 225 µM | 309 µM | > 746 µM | 
15 | CNc1nc(C)nc2c1nnn2-c1cccc(C(C)=O)c1 | > 443 µM | > 443 µM | 514 µM | 
16 | Cc1nc2c(nnn2-c2cccc(N(C)C)c2)c(=O)[nH]1 | > 370 µM | > 370 µM | 538 µM | 

Row | SMILES | EC50 (Chikungunya virus [1]) | EC90 (Chikungunya virus [1]) | CC50 at 168 h [2] | other results
17 | CC(=O)c1cccc(-n2nnc3c(=O)n(C)c(C)nc32)c1 | > 441 µM | > 441 µM | > 706 µM | 
18 | Cc1nc2c(nnn2-c2cccc(C(=O)c3ccccc3)c2)c(=O)[nH]1 | 23 µM | 47 µM | > 604 µM | 
19 | CC(=O)c1cccc(-n2nnc3c(=O)[nH]c(C)nc32)c1 | 19 µM | 38 µM | > 743 µM | EC50 (Semliki Forest virus): > 464 µM; EC50 (Chikungunya virus [3]): 24 µM; EC50 (Sindbis virus): > 464 µM; EC50 (Chikungunya virus [4]): 26 µM; EC50 (Chikungunya virus [5]): 6.4 µM; Activity [6]: Non-toxic; EC50 (Chikungunya virus [7]): 25 µM
20 | CC(=O)c1ccc(-n2nnc3c(=O)[nH]c(C)nc32)cc1 | 326 µM | > 743 µM | > 743 µM | 
21 | CC(=O)Nc1cccc(-n2nnc3c(=O)[nH]c(C)nc32)c1 | 318 µM | 425 µM | 206 µM | 
22 | COc1ccccc1-n1nnc2c(=O)[nH]c(C)nc21 | 348 µM | 460 µM | > 777 µM | 
23 | CCc1nc2c(nnn2-c2cccc(OC(C)C)c2)c(=O)[nH]1 | 3 µM | 18 µM | > 668 µM | selectivity ratio [8]: > 222; EC50 (Semliki Forest virus): 219 µM; EC50 (Chikungunya virus [3]): 2.9 µM; EC50 (Sindbis virus): 69 µM; EC50 (Chikungunya virus [4]): 1.4 µM; EC50 (Chikungunya virus [5]): 0.75 µM; Activity [6]: Non-toxic; EC50 (Chikungunya virus [7]): 2.6 µM
24 | Cc1nc2c(nnn2-c2ccc3c(c2)OCO3)c(=O)[nH]1 | > 461 µM | > 461 µM | > 737 µM | 
25 | Cc1nc2c(nnn2Cc2cccc(OC(C)C)c2)c(=O)[nH]1 | 167 µM | 232 µM | > 872 µM | 
26 | CCCOc1ccc(-n2nnc3c(=O)[nH]c(C)nc32)cc1 | 169 µM | > 701 µM | 594 µM | 
27 | Cc1nc2c(nnn2-c2cccc(C#N)c2)c(=O)[nH]1 | 131 µM | 187 µM | > 793 µM | 
28 | Cc1nc2c(nnn2-c2cccc(OC(C)C)c2)c(=O)[nH]1 | 12 µM | 156 µM | > 704 µM | 
29 | CCN(CC)CCCC(C)Nc1ccnc2cc(Cl)ccc12 (centres undefined) [CHLOROQUINE] |  | 21 µM |  | 
30 | CC(C)Oc1cccc(-n2nnc3c(=O)[nH]c(C(C)C)nc32)c1 | 280 µM | > 638 µM | > 638 µM | 
31 | CC(=O)c1cccc(-n2c(C)nc3c(=O)[nH]c(C)nc32)c1 | > 440 µM | > 440 µM | > 703 µM | 
32 | CCCc1nc2c(nnn2-c2cccc(OC(C)C)c2)c(=O)[nH]1 | > 399 µM | > 399 µM | > 638 µM | 
